Measurements as given in ChEMBL document CHEMBL1765016, “Indolylarylsulfones as HIV-1 non-nucleoside reverse transcriptase inhibitors: new cyclic substituents at indole-2-carboxamide” (J Med Chem, 2011).

Tests used:
[1] = system: Human immunodeficiency virus 2; test: Antiviral activity against HIV2 isolate ROD infected in human CEM cells assessed as inhibition of virus-induced cytopathicity after 4 days by microscopic analysis; format: functional, organism-based; conditions: Human immunodeficiency virus 2, ISOLATE ROD, CCRF-CEM, 96 h
Procedure, shortened: (§1)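 CEM cells (~3 × 10⁵ cells/mL) infected with ~100 CCID₅₀ virus per mL, seeded into wells with compound dilutions. Syncytia (giant cell) formation scored microscopically after 4 days at 37 °C. EC₅₀ is the concentration protecting cells by 50%. Values are means of two experiments in triplicate.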

[2] = system: Human immunodeficiency virus 1; test: Antiviral activity against wild type HIV1 3B infected in human CEM cells assessed as inhibition of virus-induced cytopathicity after 4 days by microscopic analysis; format: functional, organism-based; conditions: Human immunodeficiency virus 1, 3B, CCRF-CEM, 96 h; procedure, shortened: as §1
[3] = target: Human immunodeficiency virus type 1 reverse transcriptase (Human immunodeficiency virus 1, UniProt Q72547, Y181I); test: Inhibition of HIV1 reverse transcriptase Y181I mutant expressed in Escherichia coli assessed as incorporation of [3H]dTTP into poly(rA)/oligo(dT) by scintillation counting
Procedure, shortened: (§2)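 The RT was recombinant p66(His)/p51 heterodimer, mutant form, expressed in E. coli. TCA-precipitable radioactivity on GF/C filters was read by scintillation. IC50 is the concentration giving 50% inhibition.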

[4] = target: Human immunodeficiency virus type 1 reverse transcriptase (Human immunodeficiency virus 1, UniProt Q72547, K103N); test: Inhibition of HIV1 reverse transcriptase K103N mutant expressed in Escherichia coli assessed as incorporation of [3H]dTTP into poly(rA)/oligo(dT) by scintillation counting; procedure, shortened: as §2
[5] = target: Human immunodeficiency virus type 1 reverse transcriptase (Human immunodeficiency virus 1, UniProt Q72547, L100I); test: Inhibition of HIV1 reverse transcriptase L100I mutant expressed in Escherichia coli assessed as incorporation of [3H]dTTP into poly(rA)/oligo(dT) by scintillation counting; procedure, shortened: as §2
[6] = target: Human immunodeficiency virus type 1 reverse transcriptase (Human immunodeficiency virus 1, UniProt Q72547); test: Inhibition of HIV1 wild type reverse transcriptase expressed in Escherichia coli assessed as incorporation of [3H]dTTP into poly(rA)/oligo(dT) by scintillation counting
Procedure, shortened: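 Template was poly(rA)/oligo(dT) 10:1 (0.3 μM 3′-OH ends) with 10 μM [³H]dTTP, at 37 °C. TCA-precipitable counts were taken on GF/C filters. IC₅₀ is 50% inhibition of RT activity.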

[7] = Selectivity index, CC50 for human CEM cells to IC50 for HIV1 3B; format: functional, CCRF-CEM
Procedure, shortened: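 Ratio of CC₅₀ (Coulter count, mock-infected CEM) to EC₅₀ (CEM, HIV-1 IIIB, microscopic syncytia scoring at day 4).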

[8] = Cytotoxicity against human CEM cells by coulter counter analysis; format: cell-based; conditions: CEM (CCRF-CEM) cells
Procedure, shortened: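 Mock-infected CEM cultures with compound, cell number counted by Coulter counter as percent of untreated control. CC₅₀ (50% reduction in proliferation) was read from plots against concentration. Values are means of two experiments in triplicate.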

Structure (SMILES) | EC50 [1] [µM] | EC50 [2] [µM] | IC50 [3] [µM] | IC50 [4] [µM] | IC50 [5] [µM] | IC50 [6] [µM] | Selectivity Index [7] | CC50 [8] [µM]
Cc1cc(C)cc(S(=O)(=O)c2c(C(=O)NCCc3ccccc3)[nH]c3ccc([N+](=O)[O-])cc23)c1 | > 50 | 0.0068 | > 40 | > 40 | 0.04 | 0.06 | >72529 | > 500
Cc1cc(C)cc(S(=O)(=O)c2c(C(=O)NCCn3cccc3)[nH]c3ccc([N+](=O)[O-])cc23)c1 | > 50 | 0.0069 | > 40 | 0.272 | 0.023 | 0.034 | 32754 | 226
Cc1cc(C)cc(S(=O)(=O)c2c(C(=O)NCN3CCCC3)[nH]c3ccc(Cl)c(F)c23)c1 | > 2 | 0.0039 |  |  |  |  | 2385 | 9.3
Cc1cc(C)cc(S(=O)(=O)c2c(C(=O)NCN3CCCCC3)[nH]c3ccc(Br)cc23)c1 | > 2 | 0.0037 | 0.497 | 0.125 | 0.019 | 0.03 | 2703 | 10
Cc1cc(C)cc(S(=O)(=O)c2c(C(=O)NCN3CCOCC3)[nH]c3ccc(Cl)c(F)c23)c1 | > 10 | 0.0025 | 10.2 | 1.17 | 0.241 | 0.08 | 15200 | 38
Cc1cc(C)cc(S(=O)(=O)c2c(C(=O)NCCn3cccc3)[nH]c3ccc(Cl)c(F)c23)c1 | > 10 | 0.0055 | 3.7 | 0.17 | 0.03 | 0.018 | 1782 | 9.8
Cc1cc(C)cc(S(=O)(=O)c2c(C(=O)NCCN3CCOCC3)[nH]c3ccc(Cl)cc23)c1 | > 2 | 0.0088 | > 40 | 6.68 | 0.225 | 0.099 | 5682 | 50
Cc1cc(C)cc(S(=O)(=O)c2c(C(=O)NCN3CCOCC3)[nH]c3ccc([N+](=O)[O-])cc23)c1 | ≥ 10 | 0.0058 | 1.6 | 0.864 | 0.099 | 0.15 | 7931 | 46
Cc1cc(C)cc(S(=O)(=O)c2c(C(=O)NCCOc3ccccc3)[nH]c3ccc(Br)cc23)c1 | > 25 | 0.029 | > 40 | > 40 | > 40 | 4.72 | >17241 | > 500
Cc1cc(C)cc(S(=O)(=O)c2c(C(=O)NCN3CCCC3)[nH]c3ccc([N+](=O)[O-])cc23)c1 | 7.8 | 0.0025 | 1.02 | 0.287 | 0.054 | 0.034 | 4800 | 12
Cc1ccnc2c1NC(=O)c1cccnc1N2C1CC1 [NEVIRAPINE] | > 10 | 0.0192 |  |  |  |  | >520 | > 10000
Cc1cc(C)cc(S(=O)(=O)c2c(C(=O)NCN3CCCC3)[nH]c3ccc(Br)cc23)c1 | > 2 | 0.0013 | 0.418 | 0.067 | 0.014 | 0.008 | 7385 | 9.6
Cc1cc(C)cc(S(=O)(=O)c2c(C(=O)NCCN3CCCC3)[nH]c3ccc(Br)cc23)c1 | > 2 | 0.016 | > 40 | 0.697 | 0.315 | 0.065 | 351 | 5.6
Cc1cc(C)cc(S(=O)(=O)c2c(C(=O)NCCN3CCOCC3)[nH]c3ccc(Cl)c(F)c23)c1 | > 10 | 0.013 | > 40 | 6.37 | 0.747 | 0.711 | 846 | 11
Cc1cc(C)cc(S(=O)(=O)c2c(C(=O)NCCN3CCOCC3)[nH]c3ccc([N+](=O)[O-])cc23)c1 | 4.9 | 0.008 | > 40 | > 40 | 0.421 | 0.055 | 5250 | 42
Cc1cc(C)cc(S(=O)(=O)c2c(C(=O)NCCc3ccccc3)[nH]c3ccc(Cl)c(F)c23)c1 | > 10 | 0.014 |  |  |  |  | 1214 | 17
Cc1cc(C)cc(S(=O)(=O)c2c(C(=O)NCCn3cccc3)[nH]c3ccc(Br)cc23)c1 | > 10 | 0.0064 |  |  |  |  | 22813 | 146
Cc1cc(C)cc(S(=O)(=O)c2c(C(=O)NCCc3ccccc3)[nH]c3ccc(Br)cc23)c1 | > 2 | 0.014 | > 40 | 1.68 | 0.023 | 0.128 | 29214 | 409
Cc1cc(C)cc(S(=O)(=O)c2c(C(=O)NCN3CCCCC3)[nH]c3ccc(Cl)c(F)c23)c1 | > 10 | 0.0039 |  |  |  |  | 8205 | 32
Cc1cc(C)cc(S(=O)(=O)c2c(C(=O)NCCN3CCCC3)[nH]c3ccc(Cl)c(F)c23)c1 | > 2 | 0.028 | > 40 | 2.41 | 1.55 | 0.158 | 229 | 6.4
Cc1cc(C)cc(S(=O)(=O)c2c(C(=O)NCc3ccccc3)[nH]c3ccc(Cl)c(F)c23)c1 | > 2 | 0.0058 | > 40 | 0.144 | 0.04 | 0.04 | 2586 | 15
O=C1Nc2ccc(Cl)cc2[C@@](C#CC2CC2)(C(F)(F)F)O1 [EFAVIRENZ] | > 10 | 0.0015 |  |  |  |  | >6667 | > 10000
Cc1cc(C)cc(S(=O)(=O)c2c(C(=O)NCN3CCOCC3)[nH]c3ccc(Br)cc23)c1 | > 10 | 0.0034 | 4.3 | 0.863 | 0.1 | 0.168 | 10294 | 35
Cc1cc(C)cc(S(=O)(=O)c2c(C(=O)NCN3CCCCC3)[nH]c3ccc([N+](=O)[O-])cc23)c1 | 7.5 | 0.0031 | 0.999 | 0.307 | 0.01 | 0.013 | 3871 | 12
Cc1cc(C)cc(S(=O)(=O)c2c(C(=O)NCCOc3ccccc3)[nH]c3ccc([N+](=O)[O-])cc23)c1 | > 2 | 0.029 | > 40 | > 40 | > 40 | 0.95 | >17241 | > 500
Cc1cc(C)cc(S(=O)(=O)c2c(C(=O)NCCN3CCOCC3)[nH]c3ccc(Br)cc23)c1 | > 50 | 0.17 | > 40 | 1.36 | 0.108 | 0.063 | 2406 | 409
Cc1cc(C)cc(S(=O)(=O)c2c(C(=O)NCCN3CCCC3)[nH]c3ccc([N+](=O)[O-])cc23)c1 | > 10 | 0.016 | > 40 | 1.35 | 0.594 | 0.28 | 1313 | 21
Cc1cc(C)cc(S(=O)(=O)c2c(C(=O)NCCOc3ccccc3)[nH]c3ccc(Cl)c(F)c23)c1 | > 2 | 0.019 | > 40 | 18.5 | 0.068 | 0.066 | 549 | 11
